Entries after “also recorded” stand apart in the source; their conditions may differ.
Tests used:
Human TOP2A = Human TOP2A (Homo sapiens, UniProt P11388); experiment: TOP2A decatenation assay; assay type: biochemical; conditions: screen at 30 μM / SAR discussion
In short: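 For screening, TOP2A (3U/reaction) was preincubated 20 min at 37 °C with 30 μM test compound in 1.2% DMSO. Then 2 mM ATP and 35 ng kDNA were added for 1 h at 37 °C. Products ran on 0.8% agarose in TBE with 0.2 μg/mL ethidium bromide (1 h, 100 V), and decatenated bands were compared with vehicle. Dose-responses used 2-fold dilutions (58.6 nM–30 μM) and 4U enzyme.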

hTopoIIα = hTopoIIα (Homo sapiens, UniProt P11388); experiment: TOP2A ATPase assay; assay type: biochemical; conditions: ATP hydrolysis, Vmax unchanged, KM shifts
SW620 = experiment: γ-H2AX DNA damage assay; assay type: cell-based; conditions: concentration range 0–40 μM
[1] = test system: TOP2A-dependent TCF-transcription in SW620-TOP tumor organoids; experiment: 3D tumor organoid TOPflash reporter assay; assay type: cell-based
In short: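 SW620 cells stably carrying pCDH-TOPflash-luc-EF1-puro were seeded at 5,000 cells/well in ultra-low-attachment U-bottom wells, centrifuged, given 2% Matrigel (final) and grown 72 h in phenol red-free RPMI-1640 with 5% FBS. Organoids were treated 72 h. One-Glo luciferase and CellTiter-Glo 3D were added 1:1 and luminescence read. TCF signal was normalised to viability, then to DMSO controls.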

[2] = test system: caspase 3 and 7 activity in SW620 tumor organoids; experiment: Tumor organoid caspase 3/7 activity; assay type: cell-based; conditions: higher doses, vs DMSO
In short: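 SW620 cells were seeded at 2,000/well in round-bottom ultra-low-attachment 384-well plates in RPMI-1640 with 5% FBS and 2% Matrigel, grown 72 h, then treated with a range of doses for 72 h. Caspase-Glo 3/7 was added 1:1, plates shaken 30 min, and luminescence read. Staurosporine served as positive control and 0.4% DMSO as negative control.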

SW620 cells = experiment: Tumor organoid CSC stemness assay; assay type: cell-based; conditions: SW620 cells pretreated 24 h, colonies over seven days, vs DMSO
SW620 tumor organoids = experiment: SW620 tumor organoid growth in volume; assay type: cell-based; conditions: 72 h, vs DMSO
[3] = Microsome stability studies; assay type: in vitro ADME; conditions: mouse microsomes; for microsomal stability (in words): Phase I, 0 to 60 min
In short: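 Female CD-1 mouse liver microsomes (0.5 mg/mL) with 1.5 mM NADPH in 0.1 M phosphate buffer, pH 7.4, were pre-warmed 5 min at 37 °C. Reactions were started with 1 μg/mL test compound and run at 37 °C. Aliquots taken over 0–60 min were quenched with equal-volume acetonitrile and centrifuged (20,000g, 10 min) for LCMS. Compound-stability controls under reaction conditions were included.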

In vivo PK studies = conditions: female CD-1 mice, single IP 50 mg/kg, plasma
In short: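 Female CD-1 mice got one IP dose of 50 mg/kg in 100% DMSO. Blood was sampled from 0.25–24 h, three mice per time point (21 per compound), into sodium heparin. Plasma was spun out (1800xg, 10 min, 4 °C), frozen at −80 °C, mixed 1:1 with ACN acidified with formic or trifluoroacetic acid (0.1%, varying by compound), centrifuged and analysed by LC-MS/MS.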

[4] = Compound aqueous solubility in PBS; assay type: physicochemical; conditions: ratio to prototype 7
In short: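 Test compound (1 mg) was dissolved in 200 μL 10% DMSO in PBS, pH 7.4, and equilibrated as for the 1-propanol solutions (18 h, 25 °C), then centrifuged. The UV absorption spectrum was compared with a fully saturated 1-propanol solution, and solubility was calculated by linear regression.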

[5] = test system: TOP2A mediated TCF-transcription; conditions: cited from earlier work
[6] = cited from earlier work
[7] = cited from earlier work; remark: listed apart in the source

Human TOP2A, sequence (P11388 whole entry): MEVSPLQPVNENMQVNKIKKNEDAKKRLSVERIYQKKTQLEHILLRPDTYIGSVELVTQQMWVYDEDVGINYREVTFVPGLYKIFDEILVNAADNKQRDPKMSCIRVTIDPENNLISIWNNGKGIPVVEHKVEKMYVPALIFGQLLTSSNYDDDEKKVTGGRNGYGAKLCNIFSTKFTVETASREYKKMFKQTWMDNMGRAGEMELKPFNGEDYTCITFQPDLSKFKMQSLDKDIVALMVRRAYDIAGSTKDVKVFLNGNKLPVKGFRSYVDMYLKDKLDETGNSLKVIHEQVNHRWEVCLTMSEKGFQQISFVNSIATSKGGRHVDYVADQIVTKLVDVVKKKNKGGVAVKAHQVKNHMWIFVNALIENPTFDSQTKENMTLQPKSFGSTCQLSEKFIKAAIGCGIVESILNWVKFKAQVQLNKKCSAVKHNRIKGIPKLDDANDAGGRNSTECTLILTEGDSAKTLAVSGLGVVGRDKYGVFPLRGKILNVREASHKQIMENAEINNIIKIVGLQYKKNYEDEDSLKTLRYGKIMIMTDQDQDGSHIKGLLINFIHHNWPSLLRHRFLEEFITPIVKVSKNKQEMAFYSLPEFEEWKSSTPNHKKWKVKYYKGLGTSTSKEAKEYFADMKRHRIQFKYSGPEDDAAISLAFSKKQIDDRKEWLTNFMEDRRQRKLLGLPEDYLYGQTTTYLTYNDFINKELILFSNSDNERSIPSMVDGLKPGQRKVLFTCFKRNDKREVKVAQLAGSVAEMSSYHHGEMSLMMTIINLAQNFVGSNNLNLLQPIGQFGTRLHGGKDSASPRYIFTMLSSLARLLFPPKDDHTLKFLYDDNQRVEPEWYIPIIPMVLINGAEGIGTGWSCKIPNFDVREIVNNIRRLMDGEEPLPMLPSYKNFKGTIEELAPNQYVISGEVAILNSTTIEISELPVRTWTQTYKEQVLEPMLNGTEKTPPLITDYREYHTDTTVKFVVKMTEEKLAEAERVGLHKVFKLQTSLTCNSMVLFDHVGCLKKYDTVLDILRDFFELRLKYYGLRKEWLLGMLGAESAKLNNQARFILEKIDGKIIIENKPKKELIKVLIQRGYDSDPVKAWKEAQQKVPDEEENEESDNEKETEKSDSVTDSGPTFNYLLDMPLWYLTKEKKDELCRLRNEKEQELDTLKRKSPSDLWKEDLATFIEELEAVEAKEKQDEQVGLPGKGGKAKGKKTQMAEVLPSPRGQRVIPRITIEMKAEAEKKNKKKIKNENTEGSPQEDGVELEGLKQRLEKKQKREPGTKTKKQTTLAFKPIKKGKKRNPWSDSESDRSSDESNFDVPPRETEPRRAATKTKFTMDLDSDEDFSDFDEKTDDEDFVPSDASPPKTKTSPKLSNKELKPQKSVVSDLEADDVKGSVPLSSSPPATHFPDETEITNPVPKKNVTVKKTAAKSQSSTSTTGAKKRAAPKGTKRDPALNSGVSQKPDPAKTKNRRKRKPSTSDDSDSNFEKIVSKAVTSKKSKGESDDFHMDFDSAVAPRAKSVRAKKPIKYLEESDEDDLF
hTopoIIα, sequence (P11388 whole entry): as above

In the case of `CC(=O)Nc1ccc2c(-c3cc(F)ccc3O)ccnc2c1O` [Compound 7, 7-Acetamido-4-(5-fluoro-2-hydroxyphenyl)-8-hydroxyquinoline], the “inhibition of TOP2A decatenation (in words)” value (shortened to “inhibition … (in words)”) (Human TOP2A) is reported as “complete inhibition”, the “mode of TOP2A inhibition” value (hTopoIIα) is reported as “competitive mode of inhibition” and the “DNA double stranded breaks (H2AX S139 phosphorylation immunofluorescence)” value (SW620) is reported as “do not cause DNA DSBs”. The “inhibition of TOP-activity (TOPflash) in words” value [1] was “significantly inhibit”, the “induction of apoptosis (caspase 3 and 7 cleavage) in words” value (shortened to “induction of apoptosis”) [2] was “induce apoptosis” and the “colony formation (clonogenic assay)” value (SW620 cells) was “inhibit colony formation”. The “tumor organoid growth in volume” value (SW620 tumor organoids) was “significantly inhibited tumor organoid growth”, the “microsomal stability (in words)” value [3] was “metabolized faster within the first 30 minutes” and the CL (In vivo PK studies) was 64.5 mL/min/kg.
In the case of `CC(=O)Nc1ccc2c(-c3ccccc3)ccnc2c1O` [Compound 28, 7-Acetamido-4-(phenyl)-8-hydroxyquinoline], the “microsomal stability (in words)” value [3] is reported as “biphasic kinetics”.
In the case of `CC(=O)Nc1ccc2c(-c3ccc(F)cc3)ccnc2c1O` [Compound 30, 7-Acetamido-4-(4-fluorophenyl)-8-hydroxyquinoline], the “inhibition … (in words)” value (Human TOP2A) is reported as “activity is lost”.
With `CC(=O)Nc1ccc2c(-c3cccc(C(F)(F)F)c3)ccnc2c1O` [Compound 31, 7-Acetamido-4-((3-trifluoromethyl)phenyl)-8-hydroxyquinoline] the “inhibition … (in words)” value (Human TOP2A) was “excellent inhibitory activity” and the “microsomal stability (in words)” value [3] was “not readily transformed by Phase I metabolic enzymes”.
For `CC(=O)Nc1ccc2c(-c3ccc(C(F)(F)F)cc3)ccnc2c1O` [Compound 32, 7-Acetamido-4-((4-trifluoromethyl)phenyl)-8-hydroxyquinoline], the “inhibition … (in words)” value (Human TOP2A) was “excellent inhibitory activity”.
In the case of `CC(=O)Nc1ccccc1-c1ccnc2c(O)c(NC(C)=O)ccc12` [Compound 34, 7-Acetamido-4-(2-acetamidophenyl)-8-hydroxyquinoline], the “inhibition … (in words)” value (Human TOP2A) is reported as “significant loss of activity”.
With `CC(=O)Nc1ccc(-c2ccnc3c(O)c(NC(C)=O)ccc23)cc1` [Compound 35, 7-Acetamido-4-(4-acetamidophenyl)-8-hydroxyquinoline] the “inhibition … (in words)” value (Human TOP2A) was “restored inhibitory activity” and the “microsomal stability (in words)” value [3] was “not readily transformed by Phase I metabolic enzymes”.
In the case of `CC(=O)Nc1cccc(-c2ccnc3c(O)c(NC(C)=O)ccc23)c1` [Compound 36, 7-Acetamido-4-(3-acetamidophenyl)-8-hydroxyquinoline], the “inhibition … (in words)” value (Human TOP2A) is reported as “significant loss of activity”.
For `CC(=O)Nc1ccc2c(-c3cc(C(F)(F)F)ccc3O)ccnc2c1O` [Compound 37, 7-Acetamido-4-(2-hydroxy-5-trifluoromethylphenyl)-8-hydroxyquinoline], the “inhibition … (in words)” value (Human TOP2A) was “excellent inhibitory activity”.
In the case of `CC(=O)Nc1ccc2c(-c3cc(Cl)ccc3O)ccnc2c1O` [Compound 38, 7-Acetamido-4-(5-chloro-2-hydroxyphenyl)-8-hydroxyquinoline], the “inhibition … (in words)” value (Human TOP2A) is reported as “did not inhibit”.
For `O=C(CCN1CCOCC1)Nc1ccc2c(-c3cc(F)ccc3O)ccnc2c1O` [Compound 42, 4-(5-fluoro-2-hydroxyphenyl)-8-hydroxy-7-(3-(morpholin-4-yl)propanamido)quinoline], the “induction of apoptosis” value [2] was “induce apoptosis”, the “tumor organoid growth in volume” value (SW620 tumor organoids) was “significantly inhibited tumor organoid growth” and the “microsomal stability (in words)” value [3] was “least stable”. For the same molecule, the “solubility in PBS compared to prototype 7” value [4] was 3.4 times and the CL (In vivo PK studies) was 62.2 mL/min/kg.
For `CC(=O)Nc1ccc2c(-c3cc4ccccc4o3)ccnc2c1O` [Compound 53, 7-Acetamido-4-(2-benzofuranyl)-8-hydroxyquinoline], the “inhibition … (in words)” value (Human TOP2A) was “complete inhibitory activity”, the “microsomal stability (in words)” value [3] was “not readily transformed by Phase I metabolic enzymes” and the CL (In vivo PK studies) was 283.2 mL/min/kg.
For `CC(=O)Nc1ccc2c(-c3cc4ccccc4s3)ccnc2c1O` [Compound 54, 7-Acetamido-4-(benzo[b]thiophen-2-yl)-8-hydroxyquinoline], the “inhibition … (in words)” value (Human TOP2A) was “inhibition was lost”.
With `CC(=O)Nc1ccc2c(-c3ccco3)ccnc2c1O` [Compound 55, 7-Acetamido-4-(2-furanyl)-8-hydroxyquinoline] the “inhibition … (in words)” value (Human TOP2A) was “significant loss of activity”.
For `CC(=O)Nc1ccc2c(-c3ccsc3)ccnc2c1O` [Compound 58, 7-Acetamido-4-(thiophen-3-yl)-8-hydroxyquinoline], the “inhibition … (in words)” value (Human TOP2A) was “improves activity compared to the 3-furanyl analog 56” and the “microsomal stability (in words)” value [3] was “metabolized faster within the first 30 minutes; also recorded: biphasic kinetics”.
With `O=C(CN1CCOCC1)Nc1ccc2c(-c3cc4ccccc4o3)ccnc2c1O` [Compound 60, 4-(2-benzofuranyl)-8-hydroxy-7-(2-(morpholin-4-yl)acetamido)quinoline] the “induction of apoptosis” value [2] was “induce apoptosis”, the “tumor organoid growth in volume” value (SW620 tumor organoids) was “significantly inhibited tumor organoid growth” and the “microsomal stability (in words)” value [3] was “not readily transformed by Phase I metabolic enzymes”. It also gave a CL (In vivo PK studies) of 137 mL/min/kg.
In the case of `O=C(CCN1CCOCC1)Nc1ccc2c(-c3cc4ccccc4o3)ccnc2c1O` [Compound 61, 4-(2-benzofuranyl)-8-hydroxy-7-(3-(morpholin-4-yl)propanamido)quinoline], the half-life at 1 μg/mL ([3]; female, CD-1, mouse, pH 7.4) is reported as 15 min, the “microsomal stability (in words)” value [3] is reported as “not readily transformed by Phase I metabolic enzymes” and the CL (In vivo PK studies) is reported as 61.8 mL/min/kg.
For `COc1cc([C@@H]2c3cc4c(cc3[C@@H](O[C@@H]3O[C@@H]5CO[C@@H](C)O[C@H]5[C@H](O)[C@H]3O)[C@H]3COC(=O)[C@H]23)OCO4)cc(OC)c1O` [etoposide], the “effect on TOP2A mediated TCF-transcription” value (“effect” below) [5] is given as “do not inhibit”.
For `O=C1NC(=S)NC(=O)C1C(=O)Nc1ccccc1` [merbarone], the “effect” value [5] is listed as “do not inhibit”.
For `Cn1ccc2c(c1=O)C(=O)c1nccc3c1c-2nc1ccccc13` [neo, neoamphimedine], the “mode of TOP2A inhibition” value (hTopoIIα) is given as “competitive mode of inhibition”, the “DNA double stranded breaks (H2AX S139 phosphorylation immunofluorescence)” value (SW620) is given as “do not cause DNA DSBs” and the “effect” value [5] is given as “prevents TCF-transcription”. The solubility in water [6] was “insoluble” and the metabolic stability [7] was “metabolically unstable”.
